{"source": "ChEMBL document CHEMBL1124605", "about": "“Synthesis and anthelmintic activity of a series of pyrazino[2,1-a][2]benzazepine derivatives” (1989)"}
{"tested_on": "Taenia crassiceps", "assay": "1 Minimum inhibitory concentration to prevent all movement of cysts and evaginated scoleces of in vitro Taenia crassiceps screen after 48 h", "type": "functional", "procedure,_shortened": "(§1)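 Taenia crassiceps cysts taken from mice, pepsin-treated (0.05% in HCl, pH 2.0, 5 min, 37 °C) and washed three times in Hank's balanced salt solution. Compound added as a methylcellulose suspension (final 10 μg/mL) in CMRL 1066-based medium with fetal calf serum, glucose, taurocholate, yeast extract, HEPES and antibiotics, at 37 °C. Invaginated and evaginated cysts scored at 24 and 48 h. Actives titrated for MIC.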", "units": {"MIC": "µg/mL"}}
{"compound": "O=C(C1CCCCC1)N1CC(=O)N2CCCc3ccccc3C2C1", "note": "(single isomer, unassigned; (-)) [EPSIPRANTEL]", "MIC": "< 0.1"}
{"tested_on": "Taenia crassiceps", "assay": "Minimum inhibitory concentration to prevent all movement of cysts and evaginated scoleces of in vitro Taenia crassiceps screen after 48 h", "type": "functional", "procedure,_shortened": "as §1", "units": {"MIC": "µg/mL"}}
{"compound": "Cc1ccc(C(=O)N2CC(=O)N3CCCc4ccccc4C3C2)cc1", "note": "(stereo unspecified)", "MIC": "≤ 10"}
{"compound": "CC(=O)N1CC(=O)N2CCCc3ccccc3C2C1", "note": "(stereo unspecified)", "MIC": "> 10"}
{"compound": "O=C(c1ccc(F)cc1)N1CC(=O)N2CCCc3ccccc3C2C1", "note": "(stereo unspecified)", "MIC": "> 10"}
{"compound": "O=C(c1ccc([N+](=O)[O-])cc1)N1CC(=O)N2CCCc3ccccc3C2C1", "note": "(stereo unspecified)", "MIC": "> 10"}
{"compound": "CN(C)c1ccc(C(=O)N2CC(=O)N3CCCc4ccccc4C3C2)cc1", "note": "(stereo unspecified)", "MIC": "> 10"}
{"compound": "CC(C)C(=O)N1CC(=O)N2CCCc3ccccc3C2C1", "note": "(stereo unspecified)", "MIC": "> 10"}
{"compound": "O=C(C1CCCCC1)N1CC(=S)N2CCCc3ccccc3C2C1", "note": "(stereo unspecified)", "MIC": "> 10"}
{"compound": "Nc1cccc(C(=O)N2CC(=O)N3CCCc4ccccc4C3C2)c1", "note": "(stereo unspecified)", "MIC": "> 10"}
{"compound": "O=C(C1CCOCC1)N1CC(=O)N2CCCc3ccccc3C2C1", "note": "(stereo unspecified)", "MIC": "> 10"}
{"compound": "O=C(C1CCC1)N1CC(=O)N2CCCc3ccccc3C2C1", "note": "(stereo unspecified)", "MIC": "> 10"}
{"compound": "O=C(C1CCCCCC1)N1CC(=O)N2CCCc3ccccc3C2C1", "note": "(stereo unspecified)", "MIC": "> 10"}
{"compound": "O=C(c1cccc(Cl)c1)N1CC(=O)N2CCCc3ccccc3C2C1", "note": "(stereo unspecified)", "MIC": "> 10"}
{"compound": "O=C(c1cccc([N+](=O)[O-])c1)N1CC(=O)N2CCCc3ccccc3C2C1", "note": "(stereo unspecified)", "MIC": "≤ 10"}
{"compound": "O=C(c1cccnc1)N1CC(=O)N2CCCc3ccccc3C2C1", "note": "(stereo unspecified)", "MIC": "> 10"}
{"compound": "Cc1ccccc1C(=O)N1CC(=O)N2CCCc3ccccc3C2C1", "note": "(stereo unspecified)", "MIC": "> 10"}
{"compound": "Cl.O=C(C1CCCCC1)N1CCN2CCCc3ccccc3C2C1", "note": "(stereo unspecified)", "MIC": "> 10"}
{"compound": "O=C(c1ccc(Cl)cc1)N1CC(=O)N2CCCc3ccccc3C2C1", "note": "(stereo unspecified)", "MIC": "> 10"}
{"compound": "Cc1cccc(C(=O)N2CC(=O)N3CCCc4ccccc4C3C2)c1", "note": "(stereo unspecified)", "MIC": "> 10"}
{"compound": "COc1ccc(C(=O)N2CC(=O)N3CCCc4ccccc4C3C2)cc1", "note": "(stereo unspecified)", "MIC": "> 10"}
{"compound": "CCCCCC(=O)N1CC(=O)N2CCCc3ccccc3C2C1", "note": "(stereo unspecified)", "MIC": "> 10"}
{"compound": "COc1cc2c(cc1OC)C1CN(C(=O)C3CCCCC3)CC(=O)N1CCC2", "note": "(stereo unspecified)", "MIC": "> 10"}
{"compound": "O=C(c1ccc(O)cc1)N1CC(=O)N2CCCc3ccccc3C2C1", "note": "(stereo unspecified)", "MIC": "> 10"}
{"compound": "O=C(C1CCCCC1)N1CC(=O)N2CCSc3ccccc3C2C1", "note": "(stereo unspecified)", "MIC": "> 10"}
{"compound": "O=C(C1CCCCC1)N1CC(=O)N2CCCc3ccccc3C2C1", "note": "(stereo unspecified) [EPSIPRANTEL]", "MIC": "≤ 0.1"}
{"compound": "O=C(C1CCCCC1)N1CC(=O)N2CCc3ccccc3C2C1", "note": "(stereo unspecified) [PRAZIQUANTEL]", "MIC": "≤ 0.1"}
